Measurements published in article PMC5483893 (Journal of Medicinal Chemistry, 2017).

Tested on: acetylated α-tubulin (AcTub) in QBI-293 cells
Assay: Acetyl-tubulin assay
Assay type: cell-based
Conditions: 1 or 10 μM
Summary of the method: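 QBI-293 cells kept at 37 °C, 5% CO₂, trypsinised and plated at 6 × 10⁵ cells/well, then exposed overnight-later to vehicle (DMSO) or test compound for 4 h. Lysis in RIPA with protease inhibitors, 1 mM PMSF and 1 μM TSA; 100000g spin, 30 min, 4 °C. BCA protein, then AcTub ELISA. Fold-change versus vehicle, at least triplicate, two-tailed unpaired t test.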

Compound | elevation in AcTub without decrease of α-tubulin
Cc1ncn(-c2ccc(Cl)cc2)c1-c1c(F)ccc(Cl)c1F [Compound 29, 5-(3-Chloro-2,6-difluorophenyl)-1-(4-chlorophenyl)-4-methyl-1H-imidazole] | produce an elevation in AcTub at 1 or 10 μM without decreasing α-tubulin level
Cc1nc(C)n(-c2ccc(Cl)cc2)c1-c1c(F)ccc(Cl)c1F [Compound 31, 5-(3-Chloro-2,6-difluorophenyl)-1-(4-chlorophenyl)-2,4-dimethyl-1H-imidazole] | produce an elevation in AcTub at 1 or 10 μM without decreasing α-tubulin level
Cc1ncn(-c2ccc(Cl)cc2)c1-c1c(F)ccc(F)c1F [Compound 35, 1-(4-Chlorophenyl)-4-methyl-5-(2,3,6-trifluorophenyl)-1H-imidazole] | produce an elevation in AcTub at 1 or 10 μM without decreasing α-tubulin level
Cc1nc(Cl)n(-c2ccc(Cl)cc2)c1-c1c(F)ccc(F)c1F [Compound 36, 2-Chloro-1-(4-chlorophenyl)-4-methyl-5-(2,3,6-trifluorophenyl)-1H-imidazole] | produce an elevation in AcTub at 1 or 10 μM without decreasing α-tubulin level
Fc1cc(F)c(-c2c(Cl)ncn2-c2ccc(Cl)cc2)c(F)c1 [Compound 54, 4-Chloro-1-(4-chlorophenyl)-5-(2,4,6-trifluorophenyl)-1H-imidazole] | produce an elevation in AcTub at 1 or 10 μM without decreasing α-tubulin level
COc1ccc(-n2cnc(Cl)c2-c2c(F)cc(F)cc2F)cc1 [Compound 59, 4-Chloro-1-(4-methoxyphenyl)-5-(2,4,6-trifluorophenyl)-1H-imidazole] | produce an elevation in AcTub at 1 or 10 μM without decreasing α-tubulin level
COc1ccc(-n2c(-c3c(F)cc(F)cc3F)cnc2Cl)cc1 [Compound 60, 2-Chloro-1-(4-methoxyphenyl)-5-(2,4,6-trifluorophenyl)-1H-imidazole] | produce an elevation in AcTub at 1 or 10 μM without decreasing α-tubulin level
Fc1ccc(Cl)c(F)c1-c1c(Cl)ncn1-c1ccc(Cl)cc1 [Compound 64, 4-Chloro-5-(3-chloro-2,6-difluorophenyl)-1-(4-chlorophenyl)-1H-imidazole] | produce an elevation in AcTub at 1 or 10 μM without decreasing α-tubulin level
Fc1cc(-n2c(-c3c(F)ccc(F)c3F)cnc2Cl)ccc1Cl [Compound 72, 2-Chloro-1-(4-chloro-3-fluorophenyl)-5-(2,3,6-trifluorophenyl)-1H-imidazole] | produce an elevation in AcTub at 1 or 10 μM without decreasing α-tubulin level
Cc1nc(Cl)c(-c2c(F)cc(F)cc2F)n1-c1ccc(Cl)nc1 [Compound 74, 2-Chloro-5-(4-chloro-2-methyl-5-(2,4,6-trifluorophenyl)-1H-imidazol-1-yl)pyridine] | produce an elevation in AcTub at 1 or 10 μM without decreasing α-tubulin level
Fc1cc(Cl)ccc1-n1cnc(Cl)c1-c1c(F)cccc1F [Compound 78, 4-Chloro-1-(4-chloro-2-fluorophenyl)-5-(2,6-difluorophenyl)-1H-imidazole] | produce an elevation in AcTub at 1 or 10 μM without decreasing α-tubulin level
Fc1cccc(F)c1-c1c(Cl)ncn1-c1ccccc1Cl [Compound 102, 4-Chloro-1-(2-chlorophenyl)-5-(2,6-difluorophenyl)-1H-imidazole] | produce an elevation in AcTub at 1 or 10 μM without decreasing α-tubulin level

Same assay, conditions: QBI-293 cells, 1 and 10 μM

Compound | MT activity (AcTub increase), inactive compounds
Fc1cc(F)c(-c2cncn2-c2ccc(Cl)cc2)c(F)c1 [Compound 25, 1-(4-Chlorophenyl)-5-(2,4,6-trifluorophenyl)-1H-imidazole] | do not cause a detectable increase in AcTub
COc1ccc(-n2cncc2-c2c(F)cc(F)cc2F)cc1 [Compound 26, 1-(4-Methoxyphenyl)-5-(2,4,6-trifluorophenyl)-1H-imidazole] | do not cause a detectable increase in AcTub
Fc1cccc(F)c1-c1cncn1-c1ccc(OC(F)(F)F)cc1 [Compound 42, 5-(2,6-Difluorophenyl)-1-(4-(trifluoromethoxy)phenyl)-1H-imidazole] | do not cause a detectable increase in AcTub
Fc1cccc(F)c1-c1cncn1-c1ccc(Cl)cc1 [Compound 43, 1-(4-Chlorophenyl)-5-(2,6-difluorophenyl)-1H-imidazole] | do not cause a detectable increase in AcTub
Cc1cc(F)c(-c2cncn2-c2ccc(Cl)cc2)c(F)c1 [Compound 48, 1-(4-Chlorophenyl)-5-(2,6-difluoro-4-methylphenyl)-1H-imidazole] | do not cause a detectable increase in AcTub
COc1ccc(F)c(-c2cncn2-c2ccc(Cl)cc2)c1F [Compound 49, 1-(4-Chlorophenyl)-5-(2,6-difluoro-3-methoxyphenyl)-1H-imidazole] | do not cause a detectable increase in AcTub
Clc1ccc(-n2cncc2-c2ccccc2)cc1 [Compound 50, 1-(4-Chlorophenyl)-5-phenyl-1H-imidazole] | essentially devoid of MT activity
Fc1cccc(F)c1-c1cncn1-c1ccccc1 [Compound 52, 5-(2,6-Difluorophenyl)-1-phenyl-1H-imidazole] | do not cause a detectable increase in AcTub
Fc1cccc(F)c1-c1cncn1-c1ccccc1Cl [Compound 53, 1-(2-Chlorophenyl)-5-(2,6-difluorophenyl)-1H-imidazole] | do not cause a detectable increase in AcTub
Fc1ccc(-c2cnc(Cl)n2-c2ccc(Cl)cc2)cc1 [Compound 75, 2-Chloro-1-(4-chlorophenyl)-5-(4-fluorophenyl)-1H-imidazole] | essentially devoid of MT activity
Fc1ccc(-c2c(Cl)ncn2-c2ccc(Cl)cc2)cc1 [Compound 76, 4-Chloro-1-(4-chlorophenyl)-5-(4-fluorophenyl)-1H-imidazole] | essentially devoid of MT activity
Fc1ccc(F)c(-c2c(Cl)ncn2-c2ccc(Cl)cc2)c1 [Compound 80, 4-Chloro-1-(4-chlorophenyl)-5-(2,5-difluorophenyl)-1H-imidazole] | inactive

Tested on: total α-tubulin in QBI-293 cells
Assay: Total α-tubulin ELISA
Assay type: cell-based
Conditions: at doses typically required to induce an elevation in AcTub
Summary of the method: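 QBI-293 cells were plated at 6 × 10⁵ cells/well, grown overnight at 37 °C and 5% CO₂, then given fresh medium with vehicle (DMSO) or 1 and 10 μM test compound for 4 h. Lysis was in RIPA with protease inhibitors, 1 mM PMSF and 1 μM TSA, followed by 100000g for 30 min at 4 °C. Supernatant was BCA-normalized and α-tubulin measured by ELISA as fold-change versus vehicle. Samples were run at least in triplicate; significance was by two-tailed unpaired t test.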

Compound | effect on total α-tubulin levels
Cc1nc(Cl)n(-c2ccc(Cl)cc2)c1-c1c(F)ccc(Cl)c1F [Compound 30, 2-Chloro-5-(3-chloro-2,6-difluorophenyl)-1-(4-chlorophenyl)-4-methyl-1H-imidazole] | cause a significant reduction in total α-tubulin levels
Cc1ncc(-c2c(F)ccc(F)c2F)n1-c1ccc(Cl)cc1 [Compound 34, 1-(4-Chlorophenyl)-2-methyl-5-(2,3,6-trifluorophenyl)-1H-imidazole] | cause a significant reduction in total α-tubulin levels
Cc1ccc(F)c(-c2c(Cl)ncn2-c2ccc(Cl)cc2)c1F [Compound 62, 4-Chloro-1-(4-chlorophenyl)-5-(2,6-difluoro-3-methylphenyl)-1H-imidazole] | cause a significant reduction in total α-tubulin levels
